Reference: ChEMBL document CHEMBL4024790 (J Med Chem, 2018)

Legend:
Rattus norvegicus [1] = species: Rattus norvegicus
[2] = 1-octanol/phosphate buffer solution partition coefficient, log D of the compound at pH 7.4 after 1 hr by LC-MS/MS method; assay type: physicochemical
Rattus norvegicus [3] = assay: Toxicity in rat assessed as effect on vasculature at 5 to 250 mg/kg/day, po up to 15 days by microscopic method; assay type: organism-based; conditions: in vivo, 360 h
Rattus norvegicus [4] = assay: Cardiotoxicity in rat at 5 to 250 mg/kg/day, po up to 15 days by microscopic method; assay type: toxicity, organism-based; conditions: in vivo, 360 h
Outline: (§1)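 Exploratory rat toxicity study, oral dosing at 5, 50 and 250 mg/kg/day for up to 15 days, with microscopic examination of heart and vasculature and measurement of plasma and brain exposure.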

[5] = Apparent intrinsic clearance in human liver microsomes; assay type: ADME, microsome; conditions: read-out: CLH(app)
[6] = target: cGMP-specific 3',5'-cyclic phosphodiesterase (Homo sapiens, UniProt O76074); assay: Inhibition of PDE5A1 (unknwon origin) using [3H]cGMP as substrate after 30 mins by SPA
Canis familiaris = assay: Cardiotoxicity in dog assessed as arteriopathy in arteries at >= 20 mg/kg/day, po for 14 days by microscopic method; assay type: toxicity, organism-based, Canis lupus familiaris; conditions: in vivo, 336 h
Brain = assay: Drug uptake in rat brain at 5 to 250 mg/kg/day, po up to 15 days by microscopic method; assay type: ADME, organism-based; conditions: in vivo, 360 h
Outline: as §1

Plasma = assay: Drug uptake in rat plasma at 5 to 250 mg/kg/day, po up to 15 days by microscopic method; assay type: ADME, organism-based; conditions: in vivo, 360 h
Outline: as §1

[7] = Drug level in dog hepatocytes treated with 4-(azetidin-1-yl)-7-methyl-5-(1-methyl-5-(5-(trifluoromethyl)pyridin-2-yl)-1H-pyrazol-4-yl)imidazo[1,5-f][1,2,4]triazine at 1 to 50 uM after 1 hr by LC-MS/MS analysis; assay type: ADME, cell-based, Canis lupus familiaris, Hepatocyte
Outline: (§2)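 Rat, dog or human liver microsomes or hepatocytes (P450 0.35–0.5 µM final) incubated with compound at 1, 10 or 50 µM in 100 mM phosphate buffer with 1 mM NADP regenerating system, 37°C for 1 h; quenched with 4 volumes acetonitrile, centrifuged, supernatant evaporated, reconstituted in 5% aqueous acetonitrile and analysed by reversed-phase LC.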

Liver [8] = assay: Drug level in rat liver microsomes treated with 4-(azetidin-1-yl)-7-methyl-5-(1-methyl-5-(5-(trifluoromethyl)pyridin-2-yl)-1H-pyrazol-4-yl)imidazo[1,5-f][1,2,4]triazine at 1 to 50 uM after 1 hr by LC-MS/MS analysis; assay type: ADME, microsome
Outline: as §2

[9] = Drug level in rat hepatocytes treated with 4-(azetidin-1-yl)-7-methyl-5-(1-methyl-5-(5-(trifluoromethyl)pyridin-2-yl)-1H-pyrazol-4-yl)imidazo[1,5-f][1,2,4]triazine at 1 to 50 uM after 1 hr by LC-MS/MS analysis; assay type: ADME, cell-based, Hepatocyte
Outline: as §2

Liver [10] = assay: Drug level in dog liver microsomes treated with 4-(azetidin-1-yl)-7-methyl-5-(1-methyl-5-(5-(trifluoromethyl)pyridin-2-yl)-1H-pyrazol-4-yl)imidazo[1,5-f][1,2,4]triazine at 1 to 50 uM after 1 hr by LC-MS/MS analysis; assay type: ADME, Canis lupus familiaris, microsome
Outline: as §2

Liver [11] = assay: Drug level in human liver microsomes treated with 4-(azetidin-1-yl)-7-methyl-5-(1-methyl-5-(5-(trifluoromethyl)pyridin-2-yl)-1H-pyrazol-4-yl)imidazo[1,5-f][1,2,4]triazine at 1 to 50 uM after 1 hr by LC-MS/MS analysis; assay type: ADME, microsome
Outline: as §2

[12] = Drug level in human hepatocytes treated with 4-(azetidin-1-yl)-7-methyl-5-(1-methyl-5-(5-(trifluoromethyl)pyridin-2-yl)-1H-pyrazol-4-yl)imidazo[1,5-f][1,2,4]triazine at 1 to 50 uM after 1 hr by LC-MS/MS analysis; assay type: ADME, cell-based, Hepatocyte
Outline: as §2

human MDR1 = assay: Passive permeability from apical to basolateral side in MDCK cells expressing human MDR1; assay type: ADME, cell-based, Canis lupus familiaris; conditions: dog, read-out: permeability

Cn1ncc(-c2nn(C)c3ncnc(N4CCC4)c23)c1-c1ccc(C(F)(F)F)cc1 showed a fIC50 (Rattus norvegicus [1]) of 11 nM and a logD at 1 h [2] of 2.9.
With Cc1nc(-c2cnn(C)c2-c2ccc(Cl)cn2)c2c(N3CCC3)ncnn12 the Activity (Rattus norvegicus [3]) was “Toxic”, the Activity (Rattus norvegicus [4]) was “Toxic” and the logD at 1 h [2] was 1.7. The CLint scaled [5] was 13 mL/min/kg.
Cc1nc(-c2cnn(C)c2-c2ccc(C(F)(F)F)cc2)c2c(N3CCC3)ncnn12 showed a CLint scaled [5] of 93 mL/min/kg.
With CCCc1nn(C)c2c(=O)nc(-c3cc(S(=O)(=O)N4CCN(CC)CC4)ccc3OCC)[nH]c12 the IC50 [6] was 8.9 nM.
With CNc1ncnn2c(C)nc(-c3cnn(C)c3-c3ccc(C(F)(F)F)cc3)c12 the Activity (Rattus norvegicus [3]) was “Toxic”, the Activity (Rattus norvegicus [4]) was “Toxic” and the logD at 1 h [2] was 2.8. It also gave a CLint scaled [5] of 33 mL/min/kg.
In the case of CNc1ncnn2c(C)nc(-c3cnn(C)c3-c3ccc(C(F)(F)F)cn3)c12, the Activity (Canis familiaris) is reported as “Toxic”, the Activity (Rattus norvegicus [3]) is reported as “Non-Toxic” and the Drug uptake (Brain) is reported as “Active”. The Activity (Rattus norvegicus [4]) was “Non-Toxic”, the Drug uptake (Plasma) was “Active” and the logD at 1 h [2] was 1.8. It also gave a CLint scaled [5] of 9.5 mL/min/kg.
In the case of Cc1nc(-c2cnn(C)c2-c2ccc(C(F)(F)F)cn2)c2c(N3CC(O)C3)ncnn12, the Drug metabolism [7] is reported as “Metabolite_Detected”, the Drug metabolism (Liver [8]) is reported as “Metabolite_Detected” and the Drug metabolism [9] is reported as “Metabolite_Detected”. For the same compound, the Drug metabolism (Liver [10]) was “Metabolite_Detected”, the Drug metabolism (Liver [11]) was “Metabolite_Detected” and the Drug metabolism [12] was “Metabolite_Detected”.
For Cc1nc(-c2cnn(C)c2-c2ccc(C(F)(F)F)cn2)c2c(NCCC(=O)O)ncnn12, the Drug metabolism [7] was “Metabolite_Detected”, the Drug metabolism (Liver [8]) was “Metabolite_Detected” and the Drug metabolism [9] was “Metabolite_Detected”. For the same compound, the Drug metabolism (Liver [10]) was “Metabolite_Detected”, the Papp A→B (human MDR1) was 1.1 ×10⁻⁶ cm/s and the Drug metabolism (Liver [11]) was “Metabolite_Detected”. For the same compound, the Drug metabolism [12] was “Metabolite_Detected”.
